Compound activity deposited in PubChem BioAssay by several laboratories.
The list is not random: actives were taken first. Their share in the collection is about 1.6%.
Rpn11 block = Rpn11 (human) deubiquitinase inhibition. 360,000 compounds, 0.59% hits. human 26S proteasome, Ub4-pepOG fluorescence polarization; 20S core pre-blocked with epoxomicin. inhibition, % at 20 µM;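 active = inhibition at 20 µM, scaled to each plate's controls, above about 33%, limit read from the data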
Target sequence (O00487 whole entry, looked up): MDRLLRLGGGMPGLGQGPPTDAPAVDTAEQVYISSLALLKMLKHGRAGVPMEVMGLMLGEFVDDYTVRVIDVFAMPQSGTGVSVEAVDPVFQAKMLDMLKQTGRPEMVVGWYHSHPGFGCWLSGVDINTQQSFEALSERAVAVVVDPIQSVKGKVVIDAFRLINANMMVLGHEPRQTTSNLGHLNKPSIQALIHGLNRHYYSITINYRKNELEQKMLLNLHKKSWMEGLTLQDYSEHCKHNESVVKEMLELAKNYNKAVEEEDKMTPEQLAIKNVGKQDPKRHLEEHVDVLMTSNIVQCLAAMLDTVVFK
HNF4A DNA FP = change in binding of human HNF4 alpha to DNA; activity change, % at 10 µM; 360,000 compounds, 0.3% hits; HNF4a-FITC DNA binding, fluorescence polarization, 1 h; AID 1224865; P41235; in the data active = activity change above about 30%, passing the limit was not always enough
SENP1 FRET inh = SENP1 (human) catalytic domain inhibition. inhibition, % at 10 µM. AID 624204. Q9P0U3. recombinant SENP1 catalytic domain, CyPet-SUMO1-YPet FRET cleavage. 360,000 compounds, 0.21% hits;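 active = inhibition at least 30% at 10 µM, raw YFP signal under a set limit, fluorescence ratio 0.5 to 1.5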;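 note: 0% = enzyme with DMSO and 100% = no enzyme wells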
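Test system: recombinant human SENP1 catalytic domain, His6-tagged / Medium: pH 8 Tris buffer with EDTA, NaCl, BME, BSA, NP40, catalase / Also added: SUMO1 FRET substrate flanked by Cypet and Ypet, 25 nM / Times: 50 min reaction at room temperature / Signal: FRET, CFP and YFP emission / Control set: no-enzyme low control and enzyme-plus-DMSO high control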
TPT1 inhibitor = C. albicans TPT1 enzyme inhibition; inhibition, % at 5 µM; AID 1962; 300,000 compounds, 0.81% hits; recombinant caTPT1, FP RNA substrate dephosphorylation;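 active = inhibition above the mean of all tested compounds plus 3 SD, set per screening campaign, cut at about 24% in these data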;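 note: plate controls were DMSO alone for no effect and ferristatin control at 100 nM for full effect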
CSN inh = inhibitors of human CSN-mediated cullin deneddylation. AID 651999. 360,000 compounds, 0.38% hits. Purified CSN, SCF-Nedd8-OG deneddylation, fluorescence polarization. Q92905. inhibition, % at 12.5 µM;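 active = pattern-corrected inhibition above about 35%, with an unprinted fluorescence ratio check between 0.5 and 1.5, limit read from the data, passing the limit was not always enough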;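 note: 0% = enzyme with substrate and 100% = substrate without enzyme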
Target sequence (Q92905 whole entry, looked up, one chain of several): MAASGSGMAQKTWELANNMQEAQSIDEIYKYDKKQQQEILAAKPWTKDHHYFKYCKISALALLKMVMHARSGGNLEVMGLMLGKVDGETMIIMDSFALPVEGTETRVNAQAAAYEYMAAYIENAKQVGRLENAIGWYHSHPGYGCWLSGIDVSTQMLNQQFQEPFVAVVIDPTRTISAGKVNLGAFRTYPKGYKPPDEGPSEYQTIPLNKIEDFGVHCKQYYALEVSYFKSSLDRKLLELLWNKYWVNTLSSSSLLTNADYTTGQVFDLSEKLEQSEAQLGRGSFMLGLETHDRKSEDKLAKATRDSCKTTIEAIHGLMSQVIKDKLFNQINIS
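Assay system: HEK293T-derived human Csn5 enzyme; quantity: 0.24 nM enzyme; medium: Tris/NaCl/DTT buffer, pH 7.5; also added: substrate SCFSkp2-Nedd8OG, 10 nM; doses: 12.5 µM compound; schedule: 90 min reaction at room temperature; signal: FP; read-out: % inhibition of substrate cleavage by Csn5; benchmarks: substrate-only high control, full reaction low control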
TPT1 inh confirm = TPT1 (C. albicans) inhibition, confirmation | 2,400 compounds, 74% hits | recombinant caTPT1, fluorescence polarization, RNase T1 coupled | shares compounds with TPT1 inhibitor | inhibition, % at 5 µM;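 active = inhibition above the primary screen limit, the mean inhibition of all tested compounds plus 3 SD, cut at about 25% in these data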
RNase T1 inh = RNase T1 inhibition in TPT1 counter-screen; shares compounds with TPT1 inhibitor; 2,400 compounds, 83% hits; AID 2153; RNase T1 cleavage, fluorescence polarization, 1536-well; inhibition, % at 5 µM;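 active = inhibition above the solvent-only control well mean plus 3 SD, limit set per screening run, cut at about 23% in these data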;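 note: plate controls were DMSO wells with enzyme for no effect and wells without RNase T1 for full effect; inhibitors block cleavage so intact labeled substrate keeps polarization high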
Active calls of the source: *; nt = no result shown.

SMILES	Rpn11 block	HNF4A DNA FP	SENP1 FRET inh	TPT1 inhibitor	CSN inh	TPT1 inh confirm	RNase T1 inh
Cc1ccc(/C=C2\NC(=S)NC2=O)cc1[N+](=O)[O-]	7	2	2	0	-11	nt	nt
C=CCN1C(=O)C2(NNc3ccccc3O2)c2ccccc21 (centres undefined)	nt	71*	81*	85*	29	103*	107*
COc1ccc(CNC(=O)c2ccc(N3CCC4(CC3)CC(c3ccc(Cl)cc3)=NO4)c(N)c2)cc1	nt	nt	nt	2	nt	nt	nt
CC(=O)c1ccc(C(=O)Nc2sc3c(c2C(N)=O)CCN(Cc2ccccc2)C3)cc1	nt	71	-29	132*	44	140*	141*
CCCCNC(=O)C1(C)CCCCN1C(=O)c1cc2ccccc2s1 (centres undefined)	-8	-4	-1	nt	1	nt	nt
CN1CCc2c(sc(NC(=O)c3ccc(S(=O)(=O)N4CCc5ccccc54)cc3)c2C(N)=O)C1	nt	nt	nt	34*	nt	51*	63*
Cn1c(N)c(-c2ccccc2)c2ccc([N+](=O)[O-])cc2c1=O	nt	99*	-28	84*	15	89*	92*
Cc1ccc(C)c(C(=O)COC(=O)Cn2c(C)csc2=O)c1	1	-2	1	0	-2	nt	nt
O=[N+]([O-])c1ccc(N2CCCCC2)cc1N1CCOCC1	-2	3	-1	25*	4	9	12
CCOC(=O)c1sc(N)c(C#N)c1COC(=O)CNC(=O)c1ccccc1	nt	74*	18	79*	41*	92*	100*
CCOC(=O)c1ccc(N2CC(O)=C(c3nc4ccccc4c(=O)[nH]3)C2=N)cc1	32	15	-25	47*	7	41*	52*
O=C(N/N=C/c1ccc(-c2cccc(C(F)(F)F)c2)o1)c1ccccc1Br	38	6	-21	39*	17	38*	49*
N#CC1=C(N)OC2=C(CC/C2=C\c2ccc(F)cc2)C1c1ccc(F)cc1 (centres undefined)	nt	nt	nt	103*	nt	95*	102*
COc1ccc(/C=C/C(=O)N2CCN(c3ccccn3)CC2)c(OC)c1OC	-4	-3	3	-2	1	nt	nt
C/C(=N\Nc1ccc(C(=O)O)cc1)c1ccc(S(=O)(=O)NCc2ccco2)cc1	-5	5	-1	5	-3	nt	nt
Cc1cc2nc(-c3nnnn3Cc3ccccc3)c(=O)[nH]c2cc1C	nt	3	-23	nt	-4	nt	nt
CCOCC(=O)Nc1cc(Cl)ccc1C	-1	3	1	-4	-3	nt	nt
COc1cccc(C(=O)OCC(=O)NC23CC4CC(CC(C4)C2)C3)c1	3	0	1	nt	0	nt	nt
CCOc1ccc(S(=O)(=O)Nc2nc3ccccc3nc2Nc2ccc(N3CCOCC3)cc2)cc1	-34	-17	-23	28*	-16	10	17
Nc1ccccc1SCC(=O)N1CCc2ccccc21	-9	-2	1	-3	7	nt	nt
CC(=O)Nc1cccn(Cc2c(Cl)cccc2Cl)c1=O	0	2	2	3	0	nt	nt
COc1ccc(/C=N/Nc2ccc(C(F)(F)F)cc2[N+](=O)[O-])cc1	-1	0	2	62*	-2	7	12
CCN(CC)c1ccc2c(c1)OC(N)=C(C#N)C2c1cccnc1 (centres undefined)	nt	78	-22	71*	71	57*	64*
N#CC1=C(SCC(=O)c2cc3ccccc3oc2=O)NC(=O)C(C#N)C12CCCC2 (centres undefined)	nt	10	-14	49*	12	30*	39*
CCN1CCN(c2c(/C=C3\SC(=S)N(Cc4ccco4)C3=O)c(C)c(C#N)c(=O)n2C)CC1	nt	137	-30	161*	141	181*	172*
SMILES	Rpn11 block	HNF4A DNA FP	SENP1 FRET inh	TPT1 inhibitor	CSN inh	TPT1 inh confirm	RNase T1 inh
CCN1C[C@@H]2[C@@H]3C(=O)N(C)C(=O)[C@@H]3[C@](Cc3ccccc3)(C1=O)N2C(=O)c1ccc(Cl)c(Cl)c1	4	-2	6	nt	0	nt	nt
O=C(CN1C(=O)S/C(=C\c2cc(Cl)c(O)c(Cl)c2)C1=O)Nc1ccccc1	nt	38*	-24	96*	29	100*	108*
O=C1C=C(OCCF)CC(c2cccc([N+](=O)[O-])c2)O1 (centres undefined)	nt	1	0	nt	3	nt	nt
C[C@@H](NC(=O)/C(C#N)=C/c1ccc(O)c(O)c1)c1ccccc1	-3	0	-74	8	-1	nt	nt
CCOC(=O)c1nn(-c2ccc(Cl)cc2)c(=O)c(C#N)c1C	-2	1	-7	0	-2	nt	nt
CC(=O)c1cccc(NC(=O)CNC(=O)c2sc3ccccc3c2Cl)c1	30	15	-28	29*	5	45*	57*
Cc1cc(Br)ccc1OCCN1CC(C)OC(C)C1 (centres undefined)	-4	1	2	48*	0	10	12
O=C(NCC1CCCO1)c1ccc2c(=O)n(CC3CCCO3)c(=S)[nH]c2c1 (centres undefined)	-11	3	0	-4	0	nt	nt
Cn1cc(/C=C/c2cc[n+](C)cc2)c2cc(F)ccc21	nt	20	-23	40*	-74	49*	56*
O=C(NCc1ccccc1)C(c1ccc(-c2ccccc2)cc1)N1CCN(CCN2CCOCC2)CC1 (centres undefined)	nt	3	-3	nt	1	nt	nt
COCCN1C[C@@H](CO)O[C@@H](n2cnc3c(N4CCN(CCO)CC4)ncnc32)C1	0	-4	1	nt	5	nt	nt
O=C(O)C1Nc2c(O)cc(Cl)c([N+](=O)[O-])c2C2C=CCC12 (centres undefined)	30	-77	15	84*	83	15	10
COc1ccc(NC(=O)/C(C#N)=C/c2ccc(OCCN3CCOCC3)c(OC)c2)c(OC)c1	-1	-1	0	-1	-1	nt	nt
Nc1c(C(=O)O)sc2nc(-c3ccccc3)cc(-c3ccc(F)cc3)c12	nt	35*	-34	29*	8	27*	38*
CC1(C)CC(NNCCC#N)=CC(=[N+]2CCCC2)C1	4	5	-4	49*	-6	54*	69*
Cc1ccc(/C=C2/C(=O)ON=C2c2ccccc2)o1	13	-6	-36	34*	17	17	25*
COc1cccc(N2CC(C(=O)Nc3nnc(SCC(=O)c4ccccc4)s3)CC2=O)c1 (centres undefined)	8	2	0	2	-5	nt	nt
Cc1cccc(/N=C/c2nc(-c3ccccc3Br)oc2O)n1	-6	-1	-85	3	1	nt	nt
N#C/C(=C\c1ccc(N2CCCCC2)o1)C(=O)Nc1cccc(Br)c1	nt	133	-23	168*	109	191*	172*
CCc1ccc(C2C(C#N)=C(N)SC(N)=C2C#N)cc1	nt	140	-18	106*	-37	73*	86*
